Source: PubChem BioAssay (several laboratories)
WT yeast gro inh: growth inhibition of WT strain, primary screen, mitochondrial fusion inhibitor project, WT and mutant strains, chemical genetic. mitochondrial fusion phenotypic screen. inhibition, % at 10 µM. 2.1% of 190,000 active; in the data active = inhibition above about 58%; tested in S. cerevisiae
Diaphorase inh: diaphorase inhibitors and chemical oxidizers, primary screen, counter-screen for diaphorase-coupled primary assays, biochemical, uHTS, resorufin fluorescence | diaphorase resazurin-to-resorufin fluorescence, NADH, 16 min; bacterial (C. kluyveri) enzyme, not human | inhibition, % at 20 µM | 0.69% of 190,000 active | AID 1217, 2008;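 active = primary screen inhibition at 20 µM above a set limit, cut at about 50% in these data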
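Test system: bacterial diaphorase enzyme (C. kluyveri); Quantity: 0.14 U/mL diaphorase, enzyme working solution; Times: reaction incubation of 16 min at room temperature; Measured by: fluorescence of resorufin formed from resazurin, Ex 544/Em 590 nm; Benchmarks: positive control minus NADH, DMSO neutral control.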
Diaph act CS: compounds boosting diaphorase resazurin reduction – biochemical, uHTS, resorufin fluorescence, counter-screen for diaphorase-coupled primary assays, primary screen. Diaphorase/resazurin coupled assay, 16 min; stronger effect = higher value; 1 = vehicle wells, 0 = NADH-free wells. activation factor at 20 µM. 0.005% of 190,000 active. AID 1229, 2008;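 active = diaphorase activity raised at least twofold by the compound at 20 µM; inactive = activation factor below 2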
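test system = bacterial diaphorase enzyme (C. kluyveri) | quantity = enzyme 0.07 U/mL final | reagent = NADH substrate 0.114 mM plus resazurin dye 0.1 mM, final | incubation = 16 min enzyme reaction, ambient temperature | buffer or medium = HEPES pH 7.4 buffer with MgCl2 and Tween 20 | signal = fluorescence of resorufin, 544 nm excitation, 590 nm emission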
G6PDH counter: L. mesenteroides G6PDH inhibitors, counter-screen for G6PDH-coupled screening assays, biochemical, Leuconostoc mesenteroides enzyme. glucose-6-phosphate dehydrogenase [Leuconostoc mesenteroides]. inhibition, % at 5 µM. Purified L. mesenteroides G6PDH, diaphorase/resazurin coupled fluorescence, 45 min. 0.12% of 200,000 active
Lmaj promast: Leishmania major promastigote growth inhibition, primary screen. 9% of 200,000 active. Leishmania major promastigotes, resazurin fluorescence viability. inhibition, % at 10 µM;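 also: promastigotes grown with compound for 44 hours at 28 °C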
Of the large screens only hits and unclear results are named; the others gave an inactive call. A selection: hits, their analogues and other compounds. The true share with any hit is near 11%. Rule as the data show it, unless noted: active = inhibition above about 50%; inactive = the rest.

CCN(CC)CCNC(=O)c1ccc(CS(=O)(=O)c2ccc(Br)cc2)o1	Lmaj promast 78
COc1ccccc1NC(=O)COc1ccc(Br)cc1CNC1CCCC1	Lmaj promast 94
Cc1ccc(C)c(NC(=O)c2ccc[n+](Cc3ccc([N+](=O)[O-])cc3)c2)c1	none
CN(C(=O)COC(=O)c1ccc2c(=O)n3c(nc2c1)CCC3)c1ccccc1	none
Cc1ccc(C(=O)c2coc3c2C(=O)C(=O)c2ccccc2-3)cc1	Diaphorase inh 58, G6PDH counter 58, Lmaj promast 100
Cc1cc(N)n2ncc(-c3ccccc3)c2n1	none
C=CCOc1ccccc1/C=c1\sc2nc(=O)c(C)nn2c1=O	Lmaj promast 100
COc1ccc(C2c3[nH]c4ccccc4c3CCN2C(=O)c2cc3ncccn3n2)c(F)c1 (centres undefined)	none
O=C(COc1ccccc1)N1CCN=C1SCc1cccnc1	Lmaj promast 65
CC(C)Cc1nnc(NC(=O)CCC(=O)N2CCN(S(=O)(=O)c3ccccc3)CC2)s1	Lmaj promast 52
Cc1ccc(NC(=O)c2c(O)c3ccccc3n(C)c2=O)nc1	Lmaj promast 70.9
COc1ccc2nc(-c3ccccc3)cc(OC)c2c1	none
Cc1c(CCOC(=O)C23CC4(C)CC(C)(CC(C)(C4)C2)C3)sc[n+]1CC(=O)c1ccccc1	none
O=C(COc1ccccc1[N+](=O)[O-])N(Cc1ccccc1)c1ccccn1	none
O=C(N/N=C\c1c(O)ccc2ccccc12)c1ccc(S(=O)(=O)N2CCCCC2)cc1	Lmaj promast 99.9
C=CCOc1ccc2ccccc2c1CNc1ncn[nH]1	none
CCc1cccc(CC)c1N1C(=O)c2cc(N3CCOCC3)c([N+](=O)[O-])cc2C1=O	Lmaj promast 84.0
COC(=O)CSc1ncnc2c1cnn2Cc1ccccc1	none
CC(C)(C)C(=O)NC(=S)Nc1ccccc1C(=O)NC1CCCCC1	none
COc1cccc(CC2(CO)CCCN(Cc3cnn(-c4ccccc4)c3)C2)c1 (centres undefined)	Lmaj promast 90
N#Cc1c(NC(=O)C2CCCO2)sc2c1CCCCCC2 (centres undefined)	none
CCN(CC)C(=O)c1sc(N)c(C#N)c1C	none
CCN(CC)S(=O)(=O)c1ccc(OC)c(NC(=O)c2ccc([N+](=O)[O-])cc2)c1	none
COc1ccc(NS(=O)(=O)c2cccc(NC(=O)c3ccc(S(=O)(=O)N4CCCCCC4)cc3)c2)cc1	Lmaj promast 97.1
O=C(CCN1CCOCC1)N/N=C/c1cc(Br)cc(Br)c1O	Diaphorase inh 63
COc1ccc(C(=O)N2c3cc4c(cc3C(C)=CC2(C)C)OCO4)cc1	WT yeast gro inh 59.9
Cc1cccc(NC(=S)N(CCN2CCOCC2)Cc2cc3cc4c(cc3[nH]c2=O)OCO4)c1	none
CC1CCN(c2nc3c(c(=O)[nH]c(=O)n3C)n2CC(C)CSc2nnnn2-c2ccccc2)CC1 (centres undefined)	Lmaj promast 97.7
CCOc1ccc(Oc2c(/C=N/NC(N)=O)c(C)nn2-c2ccccc2)cc1	Lmaj promast 98
O=C(O)c1cc(-c2ccc(/C=C3/SC(=S)N(Cc4ccccc4)C3=O)o2)ccc1Cl	WT yeast gro inh 59.9, Diaphorase inh 52.2
O=C(O)CCCCCN=Cc1c(O)c2ccccc2oc1=O	none
O=C(/C=C/c1ccc(S(=O)(=O)NCc2ccco2)cc1)NCc1cccc(Cl)c1	Lmaj promast 93.5
Nc1[nH]n2c(=O)cc(-c3ccccc3)nc2c1N=Nc1ccc(S(N)(=O)=O)cc1	Diaphorase inh 89.7
Cc1ccc(Oc2cc([N+](=O)[O-])cc3c2C(=O)Nc2ccccc2O3)cc1	WT yeast gro inh 64
N/C(Cc1ccc(Cl)cc1)=N\OC(=O)c1cccc2ccccc12	WT yeast gro inh 98, Lmaj promast 99
COC(=O)CC1C(=O)NCCN1C(=O)CSc1nc2ccccc2c(=O)n1CC(C)C (centres undefined)	none
CCCCCCOC(=O)C[N+](C)(C)CCOC1CC2CCC1(C)C2(C)C (centres undefined)	Lmaj promast 100.0
CCOc1ccc2nc(SCC(=O)Nc3cc4c(cc3C(C)=O)OCO4)[nH]c2c1	none
CS(=O)(=O)NCc1nnc(SCC(=O)NC2CCCCC2)n1-c1ccc(F)cc1	none
O=C(CN(C(=O)CCC(=O)Nc1ccccn1)c1ccc2c(c1)OCO2)NCc1ccco1	none
O=C(NCc1nc2ccccc2[nH]1)C1=C[C@@H](c2ccccc2)C[C@@H](OCc2ccc(CO)cc2)O1	Lmaj promast 85
O=C(CCN1CCN(c2ccccc2)CC1)N/N=C/c1ccc(O)c(O)c1O	Diaphorase inh 64
CC(C)CC(NC(N)=O)C(=O)NCCc1ccc(Cl)cc1Cl (centres undefined)	none
O=C(O)c1cn(-c2ccc(N3CCCC3)c(F)c2)c2c(F)c(F)c(F)cc2c1=O	WT yeast gro inh 78
O=C(CCl)Nc1nc(-c2ccco2)c(-c2ccco2)s1	Diaphorase inh 65, Lmaj promast 69
CN(C(=O)CC(=O)Nc1ccc(Cl)c(Cl)c1)c1ccccc1	none
O=C(OCCNc1nc(-c2ccccc2)nc2ccccc12)c1cccnc1	Lmaj promast 57
Cc1cc(C)c(S(=O)(=O)NCCC2CCCN2C)c(C)c1 (centres undefined)	Lmaj promast 97
CCOC(=O)c1cnc2c(C(=O)OC)cccc2c1NCc1ccco1	Lmaj promast 51 (no result: WT yeast gro inh)
CCOC(=O)CN1C(=O)S/C(=C/c2ccc3c(c2)n(C)c(=O)n3C)C1=O	Lmaj promast 69
C/C(=N\NC(=O)c1cccc(Cl)c1)c1cccc(NC(=O)c2ccco2)c1	none
O=C(Nc1cccc(O)c1)c1ccccc1	Lmaj promast 62
O=C(N/N=C/c1ccccc1OCc1ccccc1)c1cccnc1	Lmaj promast 75
N#CCc1ccc(NC(=O)/C=C/c2ccc([N+](=O)[O-])o2)cc1	Lmaj promast 101
COc1cccc(Cn2cccc(NC(=O)NC3CCCCC3)c2=O)c1	Lmaj promast 99.0
CCN(CC)c1ccc(NC(=O)C2CC(=O)N(Cc3ccccc3)C2)cc1 (centres undefined)	none
Cc1occc1-c1nnc(SCC(=O)Nc2ccccn2)o1	none
Cn1cnc([N+](=O)[O-])c1Sc1ncccc1N	none
O=C(Oc1ccc2ccccc2c1Cl)N1CCCC1	none
O=Cc1cn(CC(=O)Nc2ccc3c(c2)OCO3)c2ccccc12	none
O=C(CN1CCN(c2ccc(O)cc2)CC1)Nc1ccc(SC(F)F)cc1	Lmaj promast 56.6
